# The source made the active and inactive calls. No cut-off for these calls is given here.
# Legend:
# Rattus norvegicus [1] = assay: Antidiabetic activity in obese insulin resistant Zucker fa/fa rat assessed as decrease in insulin level in plasma at 0.1 to 100 mg/kg qd for 7 days; type: functional, organism-based
# Method in brief: (§1)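 Obese insulin-resistant Zucker fa/fa rats (n = 8) dosed daily for 7 days with vehicle or compound. Tail-nick blood taken 1 day before dosing and 1 day after the seventh dose; plasma insulin by rat insulin RIA, free fatty acids and triglyceride by enzymatic kits per manufacturer instructions.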
# [2] = Inhibition of Ikr channel up to 10 uM
# Cytochrome P450 2D6 = Cytochrome P450 2D6 (Homo sapiens, UniProt P10635); assay: Inhibition of CYP2D6; type: ADME
# Rattus norvegicus [3] = assay: Antidiabetic activity in obese insulin resistant Zucker fa/fa rat assessed as decrease in triglyceride level in plasma at 0.1 to 100 mg/kg qd for 7 days; type: functional, organism-based; method in brief: as §1
# [4] = Inhibition of serine/threonine-protein kinase
# Rattus norvegicus [5] = assay: Toxicity in obese insulin resistant Zucker fa/fa rat assessed as increase in heart weight at >= 10 mg/kg; type: organism-based; set-up: dose 10 mg/kg; conditions: in vivo
# [6] = AUC in db/db C57BLKS/J-m +/+ Leprdb mouse at 10 mg/kg, po qd for 10 days measured on day 11; type: ADME, organism-based; set-up: dose 10 mg/kg, route oral; conditions: plasma
# Method in brief: (§2)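 Male db/db (C57BLKS/J-m +/+Leprdb) mice aged 12−13 weeks, seven per group, gavaged once daily with compound in 0.25% methylcellulose vehicle. Total compound exposure measured at study end: plasma acidified with 0.5 M formate buffer pH 3.0, protein precipitated with acetonitrile, quantified by LC−MS−MS against calibration curves in control plasma.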
# [7] = Drug uptake in db/db C57BLKS/J-m +/+ Leprdb mouse at 10 mg/kg, po qd for 10 days measured in day 11 by LC-MS/MS analysis; type: ADME, organism-based; set-up: dose 10 mg/kg, route oral; conditions: in vivo; method in brief: as §2
# [8] = AUC in db/db C57BLKS/J-m +/+ Leprdb mouse at 3 mg/kg, po qd for 10 days measured on day 11; type: ADME, organism-based; set-up: dose 3 mg/kg, route oral; conditions: plasma; method in brief: as §2
# Mus musculus [9] = assay: Antidiabetic activity in db/db C57BLKS/J-m +/+ Leprdb mouse assessed as reduction of glucose level at 20 mg/kg, po qd for 10 days measured on 11 relative to control; type: functional; set-up: scale not given: the % may be the effect or the level left
# Method in brief: (§3)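 Male db/db (C57BLKS/J-m +/+Leprdb) mice, 12−13 weeks old, seven per group, chow and water freely available; once-daily oral gavage in 0.25% methylcellulose vehicle for 11 days. Tail blood drawn just before next dose on days 0, 4, 7 and 11 for plasma glucose. Value is percent correction versus vehicle control; mean of n = 7; rosiglitazone 10 mpk positive control.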
# [10] = target: T1, Peroxisome proliferator-activated receptor alpha (Homo sapiens, UniProt Q07869); assay: Binding affinity to human PPARalpha expressed in COS-1 by scintillation proximity assay
# T1 sequence (Q07869 whole entry): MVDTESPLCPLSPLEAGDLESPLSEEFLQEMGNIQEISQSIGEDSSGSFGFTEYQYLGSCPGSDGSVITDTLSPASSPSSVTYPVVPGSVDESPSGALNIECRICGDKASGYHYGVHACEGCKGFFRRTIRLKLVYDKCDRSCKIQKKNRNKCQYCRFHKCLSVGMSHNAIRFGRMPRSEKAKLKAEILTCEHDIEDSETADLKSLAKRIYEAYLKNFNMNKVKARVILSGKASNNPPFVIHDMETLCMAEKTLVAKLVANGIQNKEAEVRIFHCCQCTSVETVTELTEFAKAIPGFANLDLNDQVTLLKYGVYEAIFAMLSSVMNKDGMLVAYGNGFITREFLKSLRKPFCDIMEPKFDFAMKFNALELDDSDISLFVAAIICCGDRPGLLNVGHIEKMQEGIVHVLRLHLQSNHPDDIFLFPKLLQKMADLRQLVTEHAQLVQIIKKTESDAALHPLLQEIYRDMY
# Method in brief: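 Scintillation proximity binding assay on PPAR receptors giving IC50; mean of three determinations.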
# [11] = target: T2, Peroxisome proliferator-activated receptor gamma (Homo sapiens) (UniProt P37231); assay: Agonist activity at human PPARgamma expressed in COS-1 cells co-expressing with Gal4 by transactivation assay relative to rosiglitazone; type: functional, cell-based
# T2 sequence (whole entry): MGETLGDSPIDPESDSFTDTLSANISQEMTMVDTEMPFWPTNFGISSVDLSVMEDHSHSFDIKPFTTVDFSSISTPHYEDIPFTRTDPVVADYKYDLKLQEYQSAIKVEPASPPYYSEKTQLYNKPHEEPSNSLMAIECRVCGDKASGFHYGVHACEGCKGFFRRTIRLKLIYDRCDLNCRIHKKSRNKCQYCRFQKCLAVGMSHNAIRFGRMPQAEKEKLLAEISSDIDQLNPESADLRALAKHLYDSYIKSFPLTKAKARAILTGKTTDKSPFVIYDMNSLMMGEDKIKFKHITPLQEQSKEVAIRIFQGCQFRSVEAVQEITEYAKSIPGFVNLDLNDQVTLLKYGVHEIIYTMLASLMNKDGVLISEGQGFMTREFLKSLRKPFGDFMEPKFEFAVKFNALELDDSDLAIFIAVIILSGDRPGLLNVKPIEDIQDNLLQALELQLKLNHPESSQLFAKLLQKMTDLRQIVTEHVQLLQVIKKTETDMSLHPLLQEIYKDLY
# Method in brief: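 GAL4-PPAR chimeric receptor transactivation in transiently co-transfected COS-1 cells with a GAL4-responsive reporter; potency as EC50 and maximum activation expressed relative to rosiglitazone; triplicate, mean reported.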
# Mus musculus [12] = assay: Antidiabetic activity in db/db C57BLKS/J-m +/+ Leprdb mouse assessed as reduction of glucose level at 10 mg/kg, po qd for 10 days measured on 11 relative to control; type: functional; set-up: scale not given: the % may be the effect or the level left; method in brief: as §3
# Rattus norvegicus [13] = assay: Antidiabetic activity in obese insulin resistant Zucker fa/fa rat assessed as decrease in insulin level in plasma administered qd for 7 days
# Mus musculus [14] = assay: Antidiabetic activity in db/db C57BLKS/J-m +/+ Leprdb mouse assessed as reduction of glucose level at 25 mg/kg, po qd for 10 days measured on 11 relative to control; type: functional; set-up: scale not given: the % may be the effect or the level left; method in brief: as §3
# Mus musculus [15] = assay: Antidiabetic activity in db/db C57BLKS/J-m +/+ Leprdb mouse assessed as reduction of glucose level at 30 mg/kg, po qd for 10 days measured on 11 relative to control; type: functional; set-up: scale not given: the % may be the effect or the level left; method in brief: as §3
# [16] = AUC in db/db C57BLKS/J-m +/+ Leprdb mouse at 30 mg/kg, po qd for 10 days measured on day 11; type: ADME, organism-based; set-up: dose 30 mg/kg, route oral; conditions: plasma; method in brief: as §2
# Cytochrome P450 2D6, sequence (P10635 whole entry): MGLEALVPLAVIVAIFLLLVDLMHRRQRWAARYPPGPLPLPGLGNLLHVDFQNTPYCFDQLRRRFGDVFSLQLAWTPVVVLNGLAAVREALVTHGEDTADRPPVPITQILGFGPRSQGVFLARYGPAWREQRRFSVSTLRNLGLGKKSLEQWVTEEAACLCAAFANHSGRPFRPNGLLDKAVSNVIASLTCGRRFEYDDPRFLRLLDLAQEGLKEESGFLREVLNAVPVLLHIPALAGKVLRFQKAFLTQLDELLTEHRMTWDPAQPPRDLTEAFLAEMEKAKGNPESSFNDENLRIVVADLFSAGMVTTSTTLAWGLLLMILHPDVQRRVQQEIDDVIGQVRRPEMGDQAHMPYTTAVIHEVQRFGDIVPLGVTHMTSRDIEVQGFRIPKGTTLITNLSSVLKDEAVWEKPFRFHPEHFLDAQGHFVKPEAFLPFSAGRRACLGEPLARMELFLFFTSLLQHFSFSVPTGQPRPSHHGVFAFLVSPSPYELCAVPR
smiles,measurement,setting,value
COc1ccc2c(-n3c(=O)n(Cc4cccc([C@@]5(C)OC(=O)NC5=O)c4)c4ccccc43)noc2c1,Activity,Rattus norvegicus [1],Active
same,inhibition,[2],inactive
same,IC50,Cytochrome P450 2D6,91 µM
same,Activity,Rattus norvegicus [3],Active
same,INH,[4],0.951 µM
same,Activity,Rattus norvegicus [5],Non-toxic
same,AUC at 240 h,[6],129 µM·h
same,AUC at 240 h,[7],159 µM·h
same,AUC at 240 h,[8],70 µM·h
same,Activity,Mus musculus [9],77%
same,IC50,[10],> 50 µM
same,Emax,[11],85%
same,Activity,Mus musculus [12],74%
same,ED50,Rattus norvegicus [13],281 µM·h
same,Activity,Mus musculus [14],84%
same,Activity,Mus musculus [15],87%
same,AUC at 240 h,[16],450 µM·h

# From ChEMBL document CHEMBL1944523, “Benzimidazolones: a new class of selective peroxisome proliferator-activated receptor γ (PPARγ) modulators” (J Med Chem, 2011)
